Assays:
[1] = biological target: Histone-lysine N-methyltransferase EZH2 (Homo sapiens, UniProt O75530+Q15022+Q15910); assay: Inhibition of EZH2 histone methyltransferase activity of EZH2/EED/SUZ12 protein complex (unknown origin) using histone H3 peptide as substrate (21 to 44 residues) in presence of [3H]-S-adenosylmethionine after 2 hrs by scintillation proximity assay
Outline: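 20 nM EZH2 trimeric complex with 2 μM 3H-SAM and 1 μM biotinylated H3(21–44) in 20 mM Tris-HCl pH 8, 5 mM DTT, 0.01% Triton X-100. Incubated 1 h at 23 °C, quenched with guanidine hydrochloride, then 2 h streptavidin flash-plate capture. Activity scaled between no-compound and no-enzyme counts.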

[2] = biological target: T1, Histone-lysine N-methyltransferase EZH1 (Homo sapiens, UniProt Q92800); assay: Inhibition of EZH1 histone methyltransferase activity of EZH1/EED/SUZ12/RBBP4/AEBP2 protein complex (unknown origin) using histone H3 peptide as substrate (21 to 44 residues) in presence of [3H]-S-adenosylmethionine after 2 hrs by scintillation proximity assay
T1 sequence (Q92800 whole entry): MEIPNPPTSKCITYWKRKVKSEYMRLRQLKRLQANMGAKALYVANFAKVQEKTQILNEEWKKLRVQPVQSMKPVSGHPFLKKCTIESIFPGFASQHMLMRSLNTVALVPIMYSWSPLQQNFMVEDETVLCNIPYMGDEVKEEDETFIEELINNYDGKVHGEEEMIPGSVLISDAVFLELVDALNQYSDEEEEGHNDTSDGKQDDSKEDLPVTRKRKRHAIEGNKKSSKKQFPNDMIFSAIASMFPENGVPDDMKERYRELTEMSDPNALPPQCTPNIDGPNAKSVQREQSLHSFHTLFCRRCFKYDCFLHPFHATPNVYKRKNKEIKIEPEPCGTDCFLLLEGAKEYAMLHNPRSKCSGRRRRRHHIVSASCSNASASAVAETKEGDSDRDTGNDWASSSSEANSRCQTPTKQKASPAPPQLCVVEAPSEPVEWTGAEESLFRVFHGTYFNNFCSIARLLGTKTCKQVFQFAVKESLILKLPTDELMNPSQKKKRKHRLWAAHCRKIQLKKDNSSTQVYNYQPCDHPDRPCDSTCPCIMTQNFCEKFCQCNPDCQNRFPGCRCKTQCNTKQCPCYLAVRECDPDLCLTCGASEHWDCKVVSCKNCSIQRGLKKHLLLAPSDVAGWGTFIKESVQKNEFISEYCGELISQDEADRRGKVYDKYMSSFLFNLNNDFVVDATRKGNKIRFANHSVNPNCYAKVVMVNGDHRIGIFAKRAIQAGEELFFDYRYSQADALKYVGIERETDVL
Outline: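 10 nM EZH1 pentameric complex with 4 μM 3H-SAM and 1 μM biotinylated H3(21–44) in 20 mM Tris-HCl pH 8, 5 mM DTT, 0.01% Triton X-100. Reaction run 1 h at 23 °C, stopped with guanidine hydrochloride, then captured 2 h on a streptavidin flash plate. Counts normalized to no-compound (100%) and no-enzyme (0%) controls.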

Sequence of Histone-lysine N-methyltransferase EZH2 (Q15910 whole entry, the tested form may be a part, one chain of several): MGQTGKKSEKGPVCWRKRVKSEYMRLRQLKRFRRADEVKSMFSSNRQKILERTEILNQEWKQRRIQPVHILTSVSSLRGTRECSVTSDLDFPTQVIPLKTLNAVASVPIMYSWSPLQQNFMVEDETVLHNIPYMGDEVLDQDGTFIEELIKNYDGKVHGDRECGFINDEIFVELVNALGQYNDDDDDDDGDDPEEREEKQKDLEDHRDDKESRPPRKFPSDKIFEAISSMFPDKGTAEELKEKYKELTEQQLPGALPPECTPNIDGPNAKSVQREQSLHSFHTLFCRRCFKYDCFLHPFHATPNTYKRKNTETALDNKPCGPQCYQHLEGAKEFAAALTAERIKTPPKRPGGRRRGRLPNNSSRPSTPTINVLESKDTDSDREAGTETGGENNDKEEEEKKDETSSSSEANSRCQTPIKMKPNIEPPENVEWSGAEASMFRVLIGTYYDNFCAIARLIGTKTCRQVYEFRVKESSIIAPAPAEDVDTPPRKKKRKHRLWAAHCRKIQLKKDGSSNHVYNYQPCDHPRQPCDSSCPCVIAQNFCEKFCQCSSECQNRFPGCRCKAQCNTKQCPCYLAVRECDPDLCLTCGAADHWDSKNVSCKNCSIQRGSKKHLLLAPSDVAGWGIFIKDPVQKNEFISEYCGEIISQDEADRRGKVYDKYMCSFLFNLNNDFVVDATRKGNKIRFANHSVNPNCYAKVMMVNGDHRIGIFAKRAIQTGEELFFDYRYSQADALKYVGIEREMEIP

CCCc1cc(C)[nH]c(=O)c1CNC(=O)c1cc(-c2ccc(N3CCN(C(C)C)CC3)nc2)cc2c1cnn2C(C)C
IC50 [1]: < 10 nM

CCc1cc(C)c(CNC(=O)c2cc(-c3ccc(N4CCN(C(C)C)CC4)nc3)cc3c2cnn3C(C)C)c(=O)[nH]1
IC50 [1]: 73 nM
IC50 [2]: > 5000 nM

CC(C)N1CCN(c2ccc(-c3cc(C(=O)NCc4ccc[nH]c4=O)c4cnn(C(C)C)c4c3)cn2)CC1
IC50 [1]: > 5000 nM
IC50 [2]: > 5000 nM

CCCc1cc(C)[nH]c(=O)c1CNC(=O)c1nn(C(C)C)c2ccc(-c3ccc(N4CCN(C(C)C)CC4)nc3)cc12
IC50 [1]: > 5000 nM
IC50 [2]: > 5000 nM

CCCc1cc(C)[nH]c(=O)c1CNC(=O)c1cc(-c2ccc(C(F)(F)F)cn2)cc2c1cnn2C(C)C
IC50 [1]: 64 nM
IC50 [2]: > 5000 nM

CCCc1cc(C)[nH]c(=O)c1CNC(=O)c1cc(-c2ccc(N3CCN(C(C)C)CC3)nc2)cc2nn(C(C)C)cc12
IC50 [1]: 384 nM
IC50 [2]: > 2500 nM

CCCc1cc(C)[nH]c(=O)c1CNC(=O)c1cc(-c2ccc(N3CCN(C(C)C)CC3)nc2)cc2c1cnn2CC1CCC1
IC50 [1]: 57 nM
IC50 [2]: > 2500 nM

CCCc1cc(C)[nH]c(=O)c1CNC(=O)c1cc(-c2ccc(N3CCN(C(C)C)CC3)nc2)cc2c1cnn2C1CCCCC1
IC50 [1]: < 10 nM

CCCc1cc(C)[nH]c(=O)c1CNC(=O)c1cc(-c2ccc(N3CCN(C(C)C)CC3)nc2)c2cnn(C(C)C)c2c1
IC50 [1]: 540 nM
IC50 [2]: > 5000 nM

CCCc1cc(C)[nH]c(=O)c1CNC(=O)c1nn(C(C)C)c2cc(-c3ccc(N4CCN(C(C)C)CC4)nc3)ccc12
IC50 [1]: > 5000 nM
IC50 [2]: > 5000 nM

Cc1[nH]c(=O)c(CNC(=O)c2cc(-c3ccc(N4CCN(C(C)C)CC4)nc3)cc3c2cnn3C(C)C)c(C)c1C
IC50 [1]: 328 nM
IC50 [2]: > 5000 nM

CCCCC(CC)Cn1ncc2c(C(=O)NCc3c(CCC)cc(C)[nH]c3=O)cc(-c3ccc(N4CCN(C(C)C)CC4)nc3)cc21 (stereo unspecified)
IC50 [1]: 1110 nM
IC50 [2]: > 5000 nM

CCCc1cc(C)[nH]c(=O)c1CNC(=O)c1cc(-c2ccc(N3CCN(C(C)C)CC3)nc2)cc2c1cnn2CCCCCCO
IC50 [1]: 25 nM
IC50 [2]: 394 nM

Cc1cc(C)c(CNC(=O)c2cc(-c3ccc(N4CCN(C(C)C)CC4)nc3)cc3c2cnn3C(C)C)c(=O)[nH]1
IC50 [2]: > 2500 nM

Cc1[nH]c(=O)c(CNC(=O)c2cc(-c3ccc(N4CCN(C(C)C)CC4)nc3)cc3c2cnn3C(C)C)c2c1CCC2
IC50 [1]: 32 nM
IC50 [2]: > 2500 nM

CCC(C)c1cc(C)c(CNC(=O)c2cc(-c3ccc(N4CCN(C(C)C)CC4)nc3)cc3c2cnn3C(C)C)c(=O)[nH]1 (stereo unspecified)
IC50 [1]: 32 nM
IC50 [2]: > 1250 nM

CCCc1cc(C)[nH]c(=O)c1CNC(=O)c1cc(-c2ccc(N3CCN(C(C)C)CC3)nc2)cc2c1cnn2C1CCCCCC1
IC50 [1]: 117 nM
IC50 [2]: > 2500 nM

CCCc1cc(C)[nH]c(=O)c1CNC(=O)c1cc(-c2ccccc2)cc2c1cnn2C(C)C
IC50 [1]: 41 nM
IC50 [2]: > 1250 nM

CCCc1cc(C)[nH]c(=O)c1CNC(=O)c1cnn2c(-c3ccc(N4CCN(C(C)C)CC4)nc3)cccc12
IC50 [1]: > 5000 nM
IC50 [2]: > 5000 nM

Cc1[nH]c(=O)c(CNC(=O)c2cc(-c3ccc(N4CCN(C(C)C)CC4)nc3)cc3c2cnn3C(C)C)c2c1CCCC2
IC50 [1]: > 2500 nM
IC50 [2]: > 2500 nM

CCCc1cc(C)[nH]c(=O)c1CNC(=O)c1cc(-c2ccc(N3CCN(C(C)C)CC3)nc2)cc2c1cnn2C(C)(C)C
IC50 [1]: < 10 nM
IC50 [2]: 127 nM

CCCc1cc(C)[nH]c(=O)c1CNC(=O)c1cc(-c2ccc(N3CCN(C(C)C)CC3)nc2)cc2c1cnn2C
IC50 [1]: 190 nM
IC50 [2]: > 2500 nM

CCCc1cc(C)[nH]c(=O)c1CNC(=O)c1cc(-c2ccccn2)cc2c1cnn2C(C)C
IC50 [1]: 24 nM
IC50 [2]: 681 nM

Cc1cc(O)c(CNC(=O)c2cc(-c3ccc(N4CCN(C(C)C)CC4)nc3)cc3c2cnn3C(C)C)c(=O)[nH]1
IC50 [1]: > 10000 nM
IC50 [2]: > 10000 nM

CC(C)N1CCN(c2ccc(-c3cc(C(=O)NC4CC(C)(C)NC(C)(C)C4)c4cnn(C(C)C)c4c3)cn2)CC1
IC50 [1]: > 10000 nM
IC50 [2]: > 10000 nM

CCCc1cc(C)[nH]c(=O)c1CNC(=O)c1cc(-c2ccc(N3CCN(C(C)C)CC3)nc2)cc2c1cnn2C(CC)CC
IC50 [1]: < 10 nM
IC50 [2]: 126 nM

CCc1c(C)c[nH]c(=O)c1CNC(=O)c1cc(-c2ccc(N3CCN(C(C)C)CC3)nc2)cc2c1cnn2C(C)C
IC50 [1]: 1020 nM
IC50 [2]: > 5000 nM

Cc1cc(CC(C)C)c(CNC(=O)c2cc(-c3ccc(N4CCN(C(C)C)CC4)nc3)cc3c2cnn3C(C)C)c(=O)[nH]1
IC50 [1]: < 10 nM
IC50 [2]: 211 nM

CCCc1cc(C)[nH]c(=O)c1CNC(=O)c1cc(-c2ccc(F)cc2)cc2c1cnn2C(C)C
IC50 [1]: 48 nM
IC50 [2]: > 1250 nM

CCCc1cc(C)[nH]c(=O)c1CNC(=O)c1cc(-c2ccc(N3CCN(CC)CC3)nc2)cc2c1cnn2C(C)C
IC50 [1]: < 10 nM
IC50 [2]: 88 nM

Cc1cc(C(C)C)c(CNC(=O)c2cc(-c3ccc(N4CCN(C(C)C)CC4)nc3)cc3c2cnn3C(C)C)c(=O)[nH]1
IC50 [1]: < 10 nM
IC50 [2]: 320 nM

CCCc1cc(C)[nH]c(=O)c1CNC(=O)c1cc(-c2ccc(N3CCN(C(C)C)CC3)nc2)cc2c1cnn2C1CCCC1
IC50 [1]: < 10 nM
IC50 [2]: 108 nM

CCCc1cc(C)[nH]c(=O)c1CNC(=O)c1cc(-c2ccc(N3CCN(C(C)C)CC3)nc2)cc2c1cnn2CC1CCCCC1
IC50 [1]: 697 nM
IC50 [2]: > 2500 nM

Cc1cc(C(C)(C)C)[nH]c(=O)c1CNC(=O)c1cc(-c2ccc(N3CCN(C(C)C)CC3)nc2)cc2c1cnn2C(C)C
IC50 [1]: > 10000 nM
IC50 [2]: > 10000 nM

CCCc1cc(C)[nH]c(=O)c1CNC(=O)c1cc(-c2ccc(C(F)(F)F)cc2)cc2c1cnn2C(C)C
IC50 [1]: 66 nM
IC50 [2]: > 1250 nM

Cc1cc(C2CCCC2)c(CNC(=O)c2cc(-c3ccc(N4CCN(C(C)C)CC4)nc3)cc3c2cnn3C(C)C)c(=O)[nH]1
IC50 [1]: < 10 nM
IC50 [2]: 86 nM

CCCc1cc(C)[nH]c(=O)c1CNC(=O)c1cc(-c2ccc(N3CCN(C(C)C)CC3)nc2)cc2c1cnn2CC1CCCC1
IC50 [1]: 149 nM
IC50 [2]: > 2500 nM

CCCc1cc(C)[nH]c(=O)c1CNC(=O)c1cn2ccc(-c3ccc(N4CCN(C(C)C)CC4)nc3)cc2n1
IC50 [1]: > 10000 nM
IC50 [2]: > 10000 nM

CCCc1cc(C)[nH]c(=O)c1CNC(=O)c1cc(-c2ccc(N3CCN(C(C)C)CC3)nc2)cc2c1cnn2Cc1ccccc1
IC50 [1]: 280 nM
IC50 [2]: > 5000 nM

CCCc1cc(C)[nH]c(=O)c1CNC(=O)c1cc(-c2ccc(N3CCN(C(C)C)CC3)nc2)cc2c1cnn2CCC1CCCCC1
IC50 [1]: > 1250 nM
IC50 [2]: > 2500 nM

Cc1ncc(CNC(=O)c2cc(-c3ccc(N4CCN(C(C)C)CC4)nc3)cc3c2cnn3C(C)C)c(=O)[nH]1
IC50 [1]: > 2300 nM
IC50 [2]: > 10000 nM

CCCc1cc(C)[nH]c(=O)c1CNC(=O)c1cccn2c(-c3ccc(N4CCN(C(C)C)CC4)nc3)cnc12
IC50 [1]: > 5000 nM
IC50 [2]: > 5000 nM

CC(C)N1CCN(c2ccc(-c3cc(C(=O)NCc4cnc[nH]c4=O)c4cnn(C(C)C)c4c3)cn2)CC1
IC50 [1]: > 10000 nM
IC50 [2]: > 10000 nM

Cc1cc(-c2ccccc2)[nH]c(=O)c1CNC(=O)c1cc(-c2ccc(N3CCN(C(C)C)CC3)nc2)cc2c1cnn2C(C)C
IC50 [1]: > 10000 nM
IC50 [2]: > 10000 nM

Cc1[nH]c(=O)[nH]c(=O)c1CNC(=O)c1cc(-c2ccc(N3CCN(C(C)C)CC3)nc2)cc2c1cnn2C(C)C
IC50 [1]: > 10000 nM
IC50 [2]: > 10000 nM

CCCc1cc(C)[nH]c(=O)c1CNC(=O)c1cc(-c2ccc(F)cn2)cc2c1cnn2C(C)C
IC50 [1]: 22 nM
IC50 [2]: 773 nM

CCCc1cc(C)[nH]c(=O)c1CNC(=O)c1cc(-c2ccc(N3CCNCC3)nc2)cc2c1cnn2C(C)C
IC50 [1]: < 10 nM
IC50 [2]: 60 nM
